Assay results: ChEMBL document CHEMBL1126283, “Thromboxane receptor antagonism combined with thromboxane synthase inhibition. 4. 8-[[(4-Chlorophenyl)sulfonyl]amino]-4-(3-(3-pyridinyl) propyl)octanoic acid and analogs” (J Med Chem, 1992)

Key:
Homo sapiens [1] = species on record: Homo sapiens; assay: In vitro inhibition of U 46619 induced aggregation of washed platelets
Method in brief: (§1)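 Antagonism of aggregation induced by the PGH2/TxA2 mimetic U 46619, run in human washed platelets (WP) and in platelet-rich plasma (PRP); IC50 reported. Values come from one or two determinations.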

Thromboxane-A synthase = target: T1, Thromboxane-A synthase (Homo sapiens, UniProt P24557); assay: In vitro inhibition of Thromboxane A2 synthase
T1 sequence (P24557 whole entry): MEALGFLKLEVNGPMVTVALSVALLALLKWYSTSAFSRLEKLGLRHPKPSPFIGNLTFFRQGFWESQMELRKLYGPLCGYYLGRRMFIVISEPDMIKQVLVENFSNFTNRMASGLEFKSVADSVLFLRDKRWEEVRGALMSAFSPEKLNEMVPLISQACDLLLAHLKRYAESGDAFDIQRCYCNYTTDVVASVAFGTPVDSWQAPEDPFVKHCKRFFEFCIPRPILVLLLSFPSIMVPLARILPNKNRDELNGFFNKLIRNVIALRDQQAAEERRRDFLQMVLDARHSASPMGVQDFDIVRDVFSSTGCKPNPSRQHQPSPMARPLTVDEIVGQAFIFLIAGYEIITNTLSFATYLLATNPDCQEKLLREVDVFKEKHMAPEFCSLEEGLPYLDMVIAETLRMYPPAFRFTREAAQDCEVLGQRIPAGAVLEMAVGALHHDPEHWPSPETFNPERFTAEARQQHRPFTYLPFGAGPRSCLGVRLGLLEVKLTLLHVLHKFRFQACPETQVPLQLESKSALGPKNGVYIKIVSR

Homo sapiens [2] = species on record: Homo sapiens; assay: Evaluated in vitro for the inhibition of U 46619 induced aggregation of platelet-rich plasma; method in brief: as §1
Canis familiaris = species on record: Canis familiaris; assay: Evaluated for contraction of dog saphenous vein; assay type: functional, organism-based; conditions: Canis lupus familiaris, read-out: pA2 (converted)
Method in brief: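 Dog saphenous vein rings contracted with U 46619; antagonism expressed as pA2. Number of determinations = 1, with more than 12 rings per determination and a single drug concentration applied to each ring.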

Cavia porcellus [3] = assay: Ex vivo inhibition of U-46,619-induced aggregation of guinea pig platelets after peroral administration of 10 mg/kg dose at 1 hr time; assay type: functional; conditions: route oral
Method in brief: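 Fasted (12-16 h) male Hartley guinea pigs (350-400 g), 3-6 per group, dosed orally in a 3% fortified cornstarch suspension vehicle. At 1 h (or 6 h), animals under methoxyflurane anaesthesia were bled by cardiac puncture into citrate (0.0129 M final). PRP (500g, 7 min) was stirred 1 min at 37 °C, then U 46619 added. Result reported as EC50 drug-treated / EC50 vehicle.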

Cavia porcellus [4] = species on record: Cavia porcellus; assay: Inhibition of bronchoconstriction in guinea pigs; assay type: functional; conditions: Lung
Method in brief: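 Guinea pigs with cannulated trachea, ventilated at 40 strokes/min, given succinylcholine (1.0 mg/kg). Arachidonic acid priming dose 0.25 mg/kg iv, then 0.5 mg/kg iv. Test compound was then given as an iv bolus, with a 0.5 mg/kg AA challenge 5 min later. Peak insufflation pressure expressed as % of control. Five doses (0.1-1000 µg/kg), 6-8 animals per dose, ED50 derived.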

Cavia porcellus [5] = assay: Ex vivo inhibition of U-46,619-induced aggregation of guinea pig platelets after peroral administration of 10 mg/kg dose at 6 hr time; assay type: functional; conditions: route oral
Method in brief: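 Male Hartley guinea pigs (350-400 g), fasted 12-16 h, dosed orally in 3% fortified cornstarch suspension vehicle; groups of three to six. At 6 h, cardiac-puncture blood drawn under methoxyflurane into citrate (0.0129 M final). PRP obtained at 500g, 7 min. PRP preincubated 1 min at 37 °C with stirring, then U 46619 added. Aggregation ratio = EC50 drug-treated/EC50 vehicle-treated.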

Homo sapiens [6] = species on record: Homo sapiens; assay: In vitro inhibition of U 46619 induced aggregation of washed platelets(WP); method in brief: as §1

| Compound | IC50 (Homo sapiens [1]) | IC50 (Thromboxane-A synthase) | IC50 (Homo sapiens [2]) | Kb (Canis familiaris) | Concentration ratio (Cavia porcellus [3]) | ED50 (Cavia porcellus [4]) | Concentration ratio (Cavia porcellus [5]) | IC50 (Homo sapiens [6]) |
| --- | --- | --- | --- | --- | --- | --- | --- | --- |
| O=C(O)/C=C/C(CCCCNS(=O)(=O)c1ccc(Cl)cc1)CCCc1cccnc1 (centres undefined) | 70 nM | 10 nM | 770 nM | – | – | – | – | – |
| O=C(O)CCC(C/C=C/c1cccnc1)CCCCNS(=O)(=O)c1ccc(Cl)cc1 (centres undefined) | 27 nM | 7 nM | 1190 nM | 0.603 nM | – | – | – | – |
| O=S(=O)(NCCCCC(CCCc1cccnc1)CCC1N=NN=N1)c1ccc(Cl)cc1 (centres undefined) | 22 nM | 5 nM | 910 nM | 0.468 nM | 10 | – | – | – |
| CC(CC(CCCCNS(=O)(=O)c1ccc(Cl)cc1)CCCc1cccnc1)C(=O)O (centres undefined) | 53 nM | 3 nM | 2900 nM | 1.48 nM | 9 | – | – | – |
| O=C(O)CCC(CCCCNS(=O)(=O)c1ccc(Cl)cc1)CCn1ccnc1 (centres undefined) | 1520 nM | 40 nM | – | 34.7 nM | – | – | – | – |
| CS(=O)(=O)c1ccc(S(=O)(=O)NCCCCC(CCCc2cccnc2)CCC(=O)O)cc1 (centres undefined) | > 10000 nM | 4 nM | – | – | – | – | – | – |
| O=C(O)CC(CCCCNS(=O)(=O)c1ccc(Cl)cc1)CCCc1cccnc1 (centres undefined) | 200 nM | 7 nM | – | 3.72 nM | – | – | – | – |
| O=C(O)C(=O)NC(CCCCNS(=O)(=O)c1ccc(Cl)cc1)CCCc1cccnc1 (centres undefined) | 590 nM | 150 nM | 11300 nM | 1.86 nM | – | – | – | – |
| O=S(=O)(NCCCCC(CCCO)CCCc1cccnc1)c1ccc(Cl)cc1 (centres undefined) | 2360 nM | 70 nM | – | – | – | – | – | – |
| CC(C)(CC(CCCCNS(=O)(=O)c1ccc(Cl)cc1)CCCc1cccnc1)C(=O)O (centres undefined) | 18 nM | 20 nM | 3700 nM | 1 nM | 8.7 | – | – | – |
| O=C(O)CSC(CCCCNS(=O)(=O)c1ccc(Cl)cc1)CCCc1cccnc1 (centres undefined) | 6 nM | 2 nM | 400 nM | 0.269 nM | 33 | 7.42 µg/kg | – | – |
| COc1ccc(S(=O)(=O)NCCCCC(CCCc2cccnc2)CCC(=O)O)cc1 (centres undefined) | 220 nM | 3 nM | 1340 nM | – | – | – | – | – |
| Cc1ccc(S(=O)(=O)NCCCCC(CCCc2cccnc2)CCC(=O)O)cc1 (centres undefined) | 58 nM | 1 nM | 15200 nM | 1.55 nM | – | – | – | – |
| O=C(O)CCC(CCCCNS(=O)(=O)c1ccc(F)cc1)CCCc1cccnc1 (centres undefined) | 108 nM | 1 nM | > 30000 nM | – | – | – | – | – |
| O=C(O)COC(CCCCNS(=O)(=O)c1ccc(Cl)cc1)CCCc1cccnc1 (centres undefined) | 15 nM | 18 nM | 1600 nM | – | 2.6 | – | – | – |
| O=C(O)CCC(CCCCNS(=O)(=O)c1ccc2ccccc2c1)CCCc1cccnc1 (centres undefined) | 240 nM | 1.5 nM | 2800 nM | – | – | – | – | – |
| O=C(O)CCC(CCCCNS(=O)(=O)c1ccc(Cl)cc1)CCCn1ccnc1 (centres undefined) | 980 nM | 3 nM | 3700 nM | 5.5 nM | – | – | – | – |
| O=C(O)CCC(CCCCNS(=O)(=O)c1ccc(Cl)cc1)CCOc1cccnc1 (centres undefined) | 13 nM | 3 nM | 280 nM | 0.398 nM | >100 | 5.2 µg/kg | >100 | – |
| O=C(O)CCC(CCCCNS(=O)(=O)c1ccc(C(F)(F)F)cc1)CCCc1cccnc1 (centres undefined) | 230 nM | 2 nM | 610 nM | – | – | – | – | – |
| NC(=O)CCC(CCCCNS(=O)(=O)c1ccc(Cl)cc1)CCCc1cccnc1 (centres undefined) | > 10000 nM | 60 nM | – | – | – | – | – | – |
| Cc1ccncc1CCCC(CCCCNS(=O)(=O)c1ccc(Cl)cc1)CCC(=O)O (centres undefined) | 6 nM | 1 nM | 4860 nM | – | – | – | – | – |
| O=C(O)CCC(CCCCNS(=O)(=O)c1ccc(Cl)cc1)CCCc1cccnc1 (centres undefined) | – | 20 nM | – | – | 27.3 | 5.75 µg/kg | 11.8 | – |
| O=C(O)CCCCO/N=C(/c1cccnc1)c1cccc(C(F)(F)F)c1 [RIDOGREL] | – | – | – | – | 5.6 | 48.3 µg/kg | – | – |
| O=C(O)C(CCCCNS(=O)(=O)c1ccc(Cl)cc1)CCCc1cccnc1 (centres undefined) | – | 90 nM | – | – | – | – | – | 9300 nM |
| [N-]=[N+]=Nc1ccc(S(=O)(=O)NCCCCC(CCCc2cccnc2)CCC(=O)O)cc1 (centres undefined) | 35 nM | 4 nM | 2000 nM | – | – | – | – | – |
| O=C(O)CCC(CCCCNS(=O)(=O)c1ccc(Cl)cc1)CCCc1ccc[n+]([O-])c1 (centres undefined) | 500 nM | 3 nM | 8700 nM | 7.41 nM | – | – | – | – |
| CCOC(=O)CCC(CCCCNS(=O)(=O)c1ccc(Cl)cc1)CCCc1cccnc1 (centres undefined) | – | – | – | – | 3 | – | – | – |
